Usually inhibition stands for the drop in the measured response relative to a control, in per cent.

Assay [1] is described as follows: Inhibition of MM6 cell adhesion to BAEC at 100 uM relative to control by static assay. It is filed as functional. The gist of the method:
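BAEC monolayers (passage 1-3, 7 days after seeding) stimulated with 20 ng/mL TNFα for 4 or 16 h, test agent in DMSO or vehicle for 20 min at 37 °C/5% CO2. After washing, leukocytes added at 1 × 10^6 cells/mL for 30 min at 37 °C. Non-adherent cells washed off, adherent cells counted microscopically. TNFα-stimulated adhesion set to 100%. Single concentration, 100 µM.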

The next assay relates to AEC. Description: Viability of BAEC by Roche-XTT assay relative to control. The arrangement: concentration or dose not given beside the values. It counts as functional, Bos taurus. The gist of the method: (§1)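 XTT assay: metabolically active cells convert yellow tetrazolium XTT to orange formazan. Untreated control viability set to 100%. Cells were BAEC or MM6 as named in each line; MM6 tested at 100 µM.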

In assay [2] the test system is MONO-MAC-6. Description: Viability of MM6 cells at 50 uM by Roche-XTT assay relative to control. It counts as functional, Homo sapiens. A general note: Tetrazolium dyes change colour on reduction, which living cells bring about.
The nature of assay [3]: Viability in ATP-lite assay relative to control. It is filed as functional. Set-up: concentration or dose not given beside the values.
For assay [4], the target named is T1, L-selectin (Homo sapiens) (UniProt P14151).
T1 sequence (whole entry): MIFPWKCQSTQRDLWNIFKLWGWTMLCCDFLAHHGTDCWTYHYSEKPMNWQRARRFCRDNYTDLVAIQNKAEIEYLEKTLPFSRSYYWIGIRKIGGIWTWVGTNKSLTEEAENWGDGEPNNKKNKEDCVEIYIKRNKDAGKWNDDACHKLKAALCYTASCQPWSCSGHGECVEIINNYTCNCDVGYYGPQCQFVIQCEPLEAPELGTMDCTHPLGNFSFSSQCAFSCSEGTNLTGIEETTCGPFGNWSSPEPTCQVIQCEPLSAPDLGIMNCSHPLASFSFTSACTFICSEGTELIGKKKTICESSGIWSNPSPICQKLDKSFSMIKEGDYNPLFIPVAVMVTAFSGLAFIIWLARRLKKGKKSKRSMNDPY
Description: Inhibition of sLex binding to L-selectin at 100 uM relative to control by glyco-ELISA assay. In a few lines: (§2)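 Cell-free competitive binding assay. The named selectin is immobilized on microtiter plates, and compound plus sLex-tyrosine sulfate on biotinylated polyacrylamide are added. After incubation, bound ligand is detected by streptavidin-peroxidase, OD 414 nm, with empty-plate absorbance subtracted. Wells coated only with sLex define 0%; EDTA (blocks Ca2+-dependent binding) defines 100% inhibition.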

Assay [5] has as its target T1, L-selectin (Homo sapiens). The assay can be described thus: Inhibition of sLex binding to L-selectin at 500 uM relative to control by glyco-ELISA assay. In a few lines: as §2
The target of assay [6] is T2, E-selectin (Homo sapiens) (UniProt P16581).
T2 sequence (whole entry): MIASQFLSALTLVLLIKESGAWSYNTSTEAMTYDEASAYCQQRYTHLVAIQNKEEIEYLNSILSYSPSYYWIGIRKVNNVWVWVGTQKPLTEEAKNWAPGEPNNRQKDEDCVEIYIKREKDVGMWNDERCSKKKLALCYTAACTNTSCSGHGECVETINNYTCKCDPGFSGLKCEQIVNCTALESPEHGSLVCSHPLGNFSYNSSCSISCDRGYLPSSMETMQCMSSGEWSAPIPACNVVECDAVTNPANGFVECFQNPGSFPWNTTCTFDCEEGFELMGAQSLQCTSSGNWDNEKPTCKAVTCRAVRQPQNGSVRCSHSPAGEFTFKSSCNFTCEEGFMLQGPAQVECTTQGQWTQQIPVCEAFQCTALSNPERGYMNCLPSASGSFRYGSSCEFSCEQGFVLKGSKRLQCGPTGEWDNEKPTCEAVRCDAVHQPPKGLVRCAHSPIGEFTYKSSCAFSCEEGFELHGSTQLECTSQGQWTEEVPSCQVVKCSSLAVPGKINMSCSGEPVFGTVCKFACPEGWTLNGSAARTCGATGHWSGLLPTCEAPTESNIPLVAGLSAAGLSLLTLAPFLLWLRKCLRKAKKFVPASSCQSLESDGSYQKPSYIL
The assay can be described thus: Inhibition of sLex binding to E-selectin at 100 uM relative to control by glyco-ELISA assay. In a few lines:
as §2
Background: In an ELISA, binding on a coated surface is turned into a signal by an enzyme label.

Assay [7] addresses T3, P-selectin (Homo sapiens) (UniProt P16109).
T3 sequence (whole entry): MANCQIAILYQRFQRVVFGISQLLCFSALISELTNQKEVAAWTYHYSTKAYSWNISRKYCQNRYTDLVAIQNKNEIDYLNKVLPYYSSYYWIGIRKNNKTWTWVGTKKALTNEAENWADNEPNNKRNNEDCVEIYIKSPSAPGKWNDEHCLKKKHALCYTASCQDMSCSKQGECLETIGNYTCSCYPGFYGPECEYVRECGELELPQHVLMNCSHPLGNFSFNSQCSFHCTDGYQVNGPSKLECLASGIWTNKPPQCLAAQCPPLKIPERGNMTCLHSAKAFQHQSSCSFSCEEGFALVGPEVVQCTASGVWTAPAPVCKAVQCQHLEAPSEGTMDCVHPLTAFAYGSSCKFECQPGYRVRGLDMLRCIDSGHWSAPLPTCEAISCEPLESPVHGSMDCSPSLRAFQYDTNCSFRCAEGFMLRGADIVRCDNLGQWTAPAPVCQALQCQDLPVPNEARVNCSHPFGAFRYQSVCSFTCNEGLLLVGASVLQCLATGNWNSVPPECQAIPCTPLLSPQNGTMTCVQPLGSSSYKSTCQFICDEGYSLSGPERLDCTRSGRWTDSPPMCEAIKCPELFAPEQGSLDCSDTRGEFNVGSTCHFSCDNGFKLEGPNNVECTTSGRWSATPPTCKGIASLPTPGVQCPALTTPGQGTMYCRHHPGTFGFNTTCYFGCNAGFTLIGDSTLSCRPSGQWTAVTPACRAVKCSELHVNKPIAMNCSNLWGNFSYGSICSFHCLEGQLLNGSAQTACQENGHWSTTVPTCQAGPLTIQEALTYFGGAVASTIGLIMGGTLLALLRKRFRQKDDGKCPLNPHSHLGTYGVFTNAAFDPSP
The assay can be described thus: Inhibition of sLex binding to P-selectin at 100 uM relative to control by glyco-ELISA assay. The gist of the method:
as §2

In assay [8] the test system is MONO-MAC-6. Description: Viability of MM6 cells at 100 uM by Roche-XTT assay relative to control. It counts as functional, Homo sapiens. The gist of the method:
as §1

For assay [9], the target named is T3, P-selectin (Homo sapiens). Description: Inhibition of sLex binding to P-selectin at 500 uM relative to control by glyco-ELISA assay. In a few lines: as §2
A further assay relates to Mus musculus. Description: Reduction in proteose peptone-induced PMN extravasation in C57BL/J mouse peritonitis model at 50 mg/kg, ip. It counts as functional. The arrangement: scale not given: the % may be the effect or the level left. As to conditions: route intraperitoneal. The gist of the method:
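Male C57BL/6 mice received 100 µL of a 50 mg/mL compound suspension in corn oil ip, or vehicle, then 1 h later 3 mL of 3% proteose peptone ip. Peritoneal leukocytes were lavaged at 6 h with cold HBSS/5 mM EDTA and stained with PE-conjugated anti-PMN, MOMA-2 and anti-CD2 antibodies. Cells were classified by scatter and fluorescence. Mean ± SEM, n = 4.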

For `CCCCCCCCCCOc1cccc(OCCCCCCON=C(c2ccc(C(=O)O)cc2)c2ccc(C(=O)O)cc2)c1`, the inhibition at 100 µM in [1] amounted to 67%. In addition, the Activity is reported as 40% in the assay on AEC and 12% in the assay on MONO-MAC-6 [2].
As to `CCCCCCCCCCOc1cc(OCCCCCCCCCC)cc(OCCCCCCN(c2ccc(C(=O)O)cc2)c2ccc(C(=O)O)cc2)c1`, the Activity is reported as 77% in [3], 112% in the assay with MONO-MAC-6 [8], 102% in the assay with AEC and 44% in the assay on Mus musculus. Further, the inhibition in assay [4] is 41%; in assay [5] it was 82%; in assay [6], 94%; in [7] it was 35%; in [9], 81%. In addition, the inhibition at 100 µM in [1] was 107%.

The values above are taken from ChEMBL document CHEMBL1137388, “A novel class of potent nonglycosidic and nonpeptidic pan-selectin inhibitors” (2006).
